Article PMC5616077 (Toxicology Reports, 2016)

How the values were obtained:
[1] = tested on: carnitine palmitoyltransferase 1 (CPT1); conditions: liver of rats upon treatment; ref [55], [56]; cited from earlier work
[2] = tested on: HaCaT WT cells; test: Targeted metabolomics; format: cell-based, human; conditions: 48 h, BAP 1 μM, DALP 0.01 μM
Method in brief: (§1)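 Cells in DMEM with 10% FCS were seeded at 1 × 10^5 cells/mL and exposed 24 h later for 48 h, 4 replicates; vehicle controls got 0.1% DMSO. Cells were washed with ice-cold 155 mM ammonium formate pH 7.4, pelleted, weighed and snap-frozen. Extracts went on the p180 kit with isotope-labelled standards, phenylisothiocyanate derivatisation and 5 mM ammonium acetate/methanol extraction. Read by LC–MS/MS (positive) and FIA-MS/MS (±), MRM; μM normalised to pellet weight.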

[3] = MTT assay; format: cell-based, human; conditions: human, HaCaT wild-type (WT) cells
[4] = tested on: HaCaT AHR-KD cells; test: Targeted metabolomics; format: cell-based, human; conditions: 48 h, BAP 1 μM, CRY 1 μM, DALP 0.01 μM
Method in brief: as §1

Clc1cc2c(cc1Cl)Oc1cc(Cl)c(Cl)cc1O2 [TCDD, 2,3,7,8-tetrachlorodibenzo-p-dioxin]
increase of carnitine palmitoyltransferase 1 (CPT1) [1]: more than 3 fold

c1ccc2c(c1)cc1ccc3cccc4ccc2c1c34 [BAP, benzo[a]pyrene]
change of Gln level vs control (in words) ([2]; CRY 1 μM): strongly lowered | change of PCaa_C36:2 level vs control (in words) ([2]; CRY 1 μM): increased | C4:1 concentration ([2]; CRY 1 μM, mean ± SD): 1.1 ± 0.1 nmol/g pellet weight | C4 concentration ([2]; CRY 1 μM, mean ± SD): 2.5 ± 0.3 nmol/g pellet weight | C6 (C4:1-DC) concentration ([2]; CRY 1 μM, mean ± SD): 2.3 ± 0.2 nmol/g pellet weight | C10:2 concentration ([2]; CRY 1 μM, mean ± SD): 1.0 ± 0.1 nmol/g pellet weight | C12-DC concentration ([2]; CRY 1 μM, mean ± SD): 3.8 ± 0.2 nmol/g pellet weight | C12:1 concentration ([2]; CRY 1 μM, mean ± SD): 1.2 ± 0.1 nmol/g pellet weight | C18:1-OH concentration ([2]; CRY 1 μM, mean ± SD): 0.9 ± 0.1 nmol/g pellet weight | C18:2 concentration ([2]; CRY 1 μM, mean ± SD): 1.0 ± 0.1 nmol/g pellet weight | Gln concentration ([2]; CRY 1 μM, mean ± SD): 77.1 ± 18.2 nmol/g pellet weight | PCaa_C32:2 concentration ([2]; CRY 1 μM, mean ± SD): 103.6 ± 11.5 nmol/g pellet weight | PCaa_C36:2 concentration ([2]; CRY 1 μM, mean ± SD): 2039.2 ± 198.8 nmol/g pellet weight | PCae_C32:1 concentration ([2]; CRY 1 μM, mean ± SD): 198.8 ± 17.1 nmol/g pellet weight | PCae_C34:2 concentration ([2]; CRY 1 μM, mean ± SD): 238.2 ± 23.8 nmol/g pellet weight | PCae_C34:3 concentration ([2]; CRY 1 μM, mean ± SD): 26.8 ± 3.1 nmol/g pellet weight | PCae_C36:2 concentration ([2]; CRY 1 μM, mean ± SD): 354.1 ± 28.2 nmol/g pellet weight | PCae_C36:3 concentration ([2]; CRY 1 μM, mean ± SD): 108.6 ± 10.5 nmol/g pellet weight | PCae_C38:1 concentration ([2]; CRY 1 μM, mean ± SD): 29.7 ± 2.2 nmol/g pellet weight | PCae_C38:2 concentration ([2]; CRY 1 μM, mean ± SD): 74.9 ± 6.3 nmol/g pellet weight | PCae_C38:3 concentration ([2]; CRY 1 μM, mean ± SD): 33.8 ± 3.9 nmol/g pellet weight | PCae_C38:4 concentration ([2]; CRY 1 μM, mean ± SD): 69.0 ± 7.3 nmol/g pellet weight | PCae_C40:4 concentration ([2]; CRY 1 μM, mean ± SD): 11.7 ± 1.5 nmol/g pellet weight | PCae_C40:5 concentration ([2]; CRY 1 μM, mean ± SD): 30.0 ± 2.5 nmol/g pellet weight | SM_C16:1 concentration ([2]; CRY 1 μM, mean ± SD): 35.3 ± 3.4 nmol/g pellet weight | alpha-AAA concentration ([2]; CRY 1 μM, mean ± SD): 5.7 ± 1.8 nmol/g pellet weight | change of alpha-AAA level vs control (in words) [2]: strong down-regulation | change of carnitines (e.g. C18:2) vs control (in words) [2]: strong up-regulation | viability at 48 h, 20 µM [3]: ~80% | change of Gln level vs control (in words) [4]: decreased
